RGS4 pot = potentiators or activators of RGS4. HEK293 M3R/inducible RGS4, carbachol calcium flux Fluo4; stronger effect = lower value. B-score at 10 µM. 310,000 compounds, 0.92% hits. AID 463111;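 active = B-score of the integrated calcium signal more than 4 SD below the library mean, with starting fluorescence not abnormally high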;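 also: negative B-score means reduced calcium response which marks RGS4 activation or potentiation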
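test system = HEK293 cells with stable M3R and inducible RGS4 | schedule = recording 10 s baseline at 1 Hz, 100 s post-agonist | technique = Fluo4-AM (2 µM) calcium-flux fluorescence, kinetic read | measure = Agonist-evoked peak-minus-minimum fluorescence over baseline, integrated ratio, B score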
RGS4 inh = human RGS4 inhibition; HEK293 M3R/RGS4 inducible, Fluo-4 calcium flux; stronger effect = higher value; triggered by carbachol at its EC20; B-score at 10 µM; 310,000 compounds, 0.45% hits;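 active = B-score, a plate-corrected calcium signal, over three deviations above library mean, with baseline fluorescence within five deviations of library mean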;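 also: RGS4 expression induced by doxycycline in cells with stable M3 receptor; B-score is computed from the integrated fluorescence ratio over baseline after carbachol; higher B-score means a larger calcium signal and so more RGS4 inhibition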
Target sequence (P49798 whole entry, looked up): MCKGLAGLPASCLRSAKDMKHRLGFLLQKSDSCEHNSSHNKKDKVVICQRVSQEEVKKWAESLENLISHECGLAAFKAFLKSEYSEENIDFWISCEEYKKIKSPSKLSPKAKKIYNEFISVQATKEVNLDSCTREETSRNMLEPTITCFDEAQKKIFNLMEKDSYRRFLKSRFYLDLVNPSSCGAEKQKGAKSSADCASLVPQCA
MrgX1 allo act = allosterically activates human MrgX1 receptor signaling. Q96LB2. MrgX1-HEK293, Fluo-4 calcium flux, FDSS; stronger effect = higher value. B-score at 10 µM. 310,000 compounds, 0.63% hits;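 active = plate-corrected calcium response at least 3 library SD above typical, normal starting fluorescence, not activating the receptor alone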;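 also: compound read alongside a low EC10 to EC30 dose of BAM8-22 agonist; peak minus trough fluorescence over baseline measured at the second addition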
Target sequence (Q96LB2 whole entry, looked up): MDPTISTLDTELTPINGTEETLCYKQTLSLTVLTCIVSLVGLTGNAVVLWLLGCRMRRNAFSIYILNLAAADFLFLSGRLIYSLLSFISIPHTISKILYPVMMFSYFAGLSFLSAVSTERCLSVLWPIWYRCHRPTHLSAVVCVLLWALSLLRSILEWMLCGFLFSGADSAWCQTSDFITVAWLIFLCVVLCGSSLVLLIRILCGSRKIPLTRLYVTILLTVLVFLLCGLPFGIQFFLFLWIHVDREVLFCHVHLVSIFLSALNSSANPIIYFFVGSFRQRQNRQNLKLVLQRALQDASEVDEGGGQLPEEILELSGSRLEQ
MrgX1 antagonist = antagonists of human MrgX1 receptor; MRGX1-HEK293 calcium flux, Fluo-4, BAM8-22 antagonism; stronger effect = lower value; B-score at 10 µM; 310,000 compounds, 1.3% hits;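 active = calcium-response B-score plate-corrected more than 3 library SD below zero, starting fluorescence within 5 deviations, no agonist response on first addition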;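 also: peak minus trough fluorescence over baseline after final BAM8-22 challenge near maximal dose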
MrgX1 agonist = activates human MrgX1 receptor signaling; Q96LB2; MrgX1-HEK293 cells, Fluo-4 calcium fluorescence, agonist mode; stronger effect = higher value; B-score at 10 µM; 310,000 compounds, 0.44% hits; AID 588627;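 active = calcium response B-score plate-corrected fluorescence ratio at least 3 library SD, with starting fluorescence B-score inside 5 SD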
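Assay system: MrgX1-expressing HEK293 cells / Amount: fifteen thousand cells per well / Doses: test compound in the initial addition of three / Timing: cells plated overnight, dye loaded 0.5 h 37 °C, 0.5 h room temperature / Technique: kinetic calcium dye fluorescence, Fluo-4 NW / Control set: positive and negative controls per plate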
MrgX1 ag reconf = reconfirmed activator of human MrgX1 receptor signaling; shares compounds with MrgX1 agonist; MrgX1-HEK293, Fluo-4 calcium fluorescence, FDSS; activation, % at 10 µM; 600 compounds, 78% hits; AID 602412;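 active = calcium signal rise, corrected for plate position, at least 3 library SD high, with starting brightness within 5 such deviations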
HEK293 Ca flux = counter-screen for MrgX1 antagonists: effect in parental HEK293 cells; shares compounds with MrgX1 antagonist; Fluo-4 calcium fluorescence, FDSS; fluorescence ratio F(max-min)/F0 at 10 µM; 4,000 compounds, 2% hits;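 active = duplicate-averaged calcium fluorescence ratio at least three times the standard deviation of buffer wells, a nonspecific response in parental cells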
HEK293 Ca counter = MrgX1 allosteric activator counter-screen hit in parental HEK293 cells; shares compounds with MrgX1 antagonist; parental HEK293 calcium flux, Fluo-4 fluorescence ratio; stronger effect = higher value; fluorescence ratio F(max-min)/F0 at 10 µM; 4,000 compounds, 0.4% hits;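 active = calcium fluorescence ratio, averaged over duplicates, at least 3 SD of the buffer-well ratio, meaning a nonspecific response in receptor-free cells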;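 also: untransfected parental HEK293 lacking MrgX1 used as counterscreen for MrgX1 allosteric activators; fluorescence change taken during the second addition on a kinetic imager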
HEK293 Ca cntr2 = counter-screen for MrgX1 activators: effect in parental HEK293 cells; Fluo-4 calcium fluorescence (FDSS); stronger effect = higher value; fluorescence ratio F(max-min)/F0 at 10 µM; 4,000 compounds, 8.7% hits; shares compounds with MrgX1 antagonist;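 active = calcium fluorescence ratio at least three times the spread of buffer wells, meaning a non-specific response in parental cells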
An asterisk follows results filed as active; i = inactive; x = not tested or not shown. An excerpt weighted towards active compounds, which were near 3.5% of everything screened.

SMILES | RGS4 pot | RGS4 inh | MrgX1 allo act | MrgX1 antagonist | MrgX1 agonist | MrgX1 ag reconf | HEK293 Ca flux | HEK293 Ca counter | HEK293 Ca cntr2
COC(=O)[C@@H](Cc1c[nH]c2ccccc12)NC(=O)CNC(=O)c1ccccc1OC | i | i | i | i | i | x | x | x | x
O=C(CC(=O)c1c(F)cccc1Cl)c1ccccc1O | i | i | i | i | 52.9* | 325.6%* | i | i | 72.9*
Cc1ccc(S(=O)(=O)NC(C(=O)Oc2ccc3ccc(=O)oc3c2)c2ccccc2)cc1 (stereo not given) | i | i | i | i | i | x | x | x | x
CCOc1ccc(NC2=NCC(=O)N2CCc2ccccc2)cc1 | i | i | i | i | 27.3* | 122.1%* | i | i | i
Cc1ccc(-c2n[nH]c(=O)c3ccccc23)cc1S(=O)(=O)NCC1CCCO1 (stereo not given) | i | i | i | i | 39.6* | 174.1%* | i | i | i
O=c1c2ccccc2sc2ccc(NCCCN3CCOCC3)cc12 | i | i | i | i | 33.7* | 324.4%* | i | i | 107*
COc1cc(N)c(Cl)cc1C(=O)OCC(=O)Nc1cccnc1Cl | i | i | i | i | i | x | x | x | x
CSc1cccc(NC(=O)CCCNC(=O)c2ccc(Cl)cc2)c1 | i | i | i | i | i | x | x | x | x
O=C(NC1C/C(=N/O)c2cc3c(cc21)OCO3)C(F)(F)F (stereo not given) | i | i | i | i | i | x | x | x | x
Cc1ccc(N2C=Nc3ccc(C)c4nc(C)cc2c34)cc1 | i | i | i | i | 28.3* | 98.4%* | i | i | i
O=C(NCCc1ccco1)c1cc(COc2cccc(C(F)(F)F)c2)on1 | i | i | i | i | i | x | x | x | x
Cc1cc(C)nc(/N=C(\N)Nc2ccc(-c3ccccc3)cc2)n1 | -7.1* | i | i | i | 74* | 300.2%* | i | i | i
O=C(CSc1ncnc2ccccc12)c1cccs1 | i | i | i | i | 28.5* | i | i | i | i
Cc1ccc(S(=O)(=O)NCCNC(=O)CN2CCOCC2)cc1 | i | i | i | i | i | x | x | x | x
Cc1ccccc1C(=O)NNC(=S)NC(=O)c1cccs1 | i | i | i | i | 79.4* | 651.3%* | i | i | 130*
CC(C)NC[C@H](O)c1ccc(O)c(O)c1 | x | x | i | i | 32* | 123.6%* | i | i | i
Cc1ccccc1/C=C/c1nc2ccccc2c(=O)n1CCc1ccccc1 | i | i | i | i | i | x | x | x | x
Cc1ccc(F)cc1NC(=O)COC(=O)C1CCN(c2ccc(C(F)(F)F)cn2)CC1 | i | i | i | i | i | x | x | x | x
Cc1cc2nc3ccc(N(C)C)cc3nc2cc1N | i | i | i | i | 26.5* | 259.3%* | i | i | i
COc1cc(/C=C2\C(=N)N3N=CSC3=NC2=O)ccc1OS(=O)(=O)c1ccccc1 | i | i | i | i | 73* | 382.5%* | i | i | 77*
COc1ccc(/C(O)=C/c2nc3ccc(C(=O)NCCc4cccc(C)c4)cc3[nH]c2=O)cc1OC | i | i | i | i | 28.2* | i | i | i | i
CCn1c(SCCN2CCOCC2)nc2c1c(=O)n(C)c(=O)n2C | i | i | i | i | i | x | x | x | x
CCCc1c(C)[nH]c2ccc(C(=O)O)cc2c1=S | i | i | x | x | x | x | x | x | x
NC(=O)c1nsc(C(=O)N(Cc2cccnc2)C(C(=O)NCc2ccc(F)cc2)c2ccc(O)cc2)c1N (stereo not given) | i | i | i | i | i | x | x | x | x
Cc1ccc(-n2nnc3c(=O)oc4ccccc4c32)cc1 | i | i | i | i | i | x | x | x | x
SMILES | RGS4 pot | RGS4 inh | MrgX1 allo act | MrgX1 antagonist | MrgX1 agonist | MrgX1 ag reconf | HEK293 Ca flux | HEK293 Ca counter | HEK293 Ca cntr2
CCOC(=O)c1ccccc1-c1cn2cc(Cl)ccc2n1 | i | i | i | i | 29.9* | 152.1%* | i | i | i
Cc1cc(NC(=O)Cc2c(F)cccc2Cl)no1 | i | i | i | i | i | x | x | x | x
Cc1ccc(C)c(N/C(N)=N/c2nc(C)cc(C)n2)c1 | i | i | i | i | 58.5* | 385.0%* | i | i | 85.3*
COc1ccc(CNC(=S)Nc2ccccc2)cc1Cl | i | i | i | i | i | x | x | x | x
CCC1=C([N+](=O)[O-])C(c2ccc3c(c2)OCO3)NC(=O)N1 (stereo not given) | i | i | i | i | i | x | x | x | x
COc1ccc(S(=O)(=O)Nc2c(O)ccc3ccccc23)cc1OC | i | i | i | i | 26.9* | i | i | i | i
COc1ccc(S(=O)(=O)CC(=O)c2cc3cc(Br)ccc3oc2=O)cc1 | i | i | i | i | 70.3* | 325.9%* | i | i | 61.4*
CCCN1CNC(=S)N(CC2CCCO2)C1 (stereo not given) | i | i | i | i | i | x | x | x | x
COc1cc2c(cc1OC)C(c1ccccc1C(F)(F)F)CC(=O)N2 (stereo not given) | i | i | i | i | 28.8* | i | i | i | i
O=C(NC(=S)NNC(=O)c1cccs1)c1ccccc1 | i | i | i | i | 132* | 546.6%* | i | i | 107*
O=c1c2ccccc2nc(SCc2cccc(F)c2)n1C1CCCC1 | i | i | i | i | 28.8* | 196.4%* | i | 52.8* | i
COc1cc(/C=C/C(=O)CC(=O)/C=C/c2ccc(O)c(OC)c2)ccc1O | i | i | i | i | 143* | i | 0.0325* | i | 212*
CN1CCCC1CCNc1ccc2sc3ccccc3c(=O)c2c1 (stereo not given) | i | i | i | i | 49.9* | 423.9%* | i | i | 118*
CC(=O)COc1cccc2ccc(/C=C/c3ccc(Br)s3)nc12 | i | i | i | i | 38.4* | 162.7%* | i | i | 48.9*
Cc1nc2nc(-c3ccco3)[nH]n2c(=O)c1Cc1ccccc1 | i | i | i | i | i | x | x | x | x
CCN(CC)c1ccc(/C=C2/C(=O)c3ccc(C(=O)O)cc3C2=O)cc1 | x | x | i | i | i | x | x | x | x

Bioassay records: PubChem BioAssay, Johns Hopkins Ion Channel Center
